Measured values reported in ChEMBL document CHEMBL1123459, “Synthesis and dopaminergic binding of 2-aryldopamine analogues: phenethylamines, 3-benzazepines, and 9-(aminomethyl)fluorenes” (J Med Chem, 1986).

What was measured:
D(1A) dopamine receptor [1] = biological target: T1, D(1A) dopamine receptor (Rattus norvegicus, UniProt P18901); experiment: Displacement of [3H]fenoldopam from Dopamine receptor D1 of rat striatum membranes; format: cell membranes, Membrane
D(2) dopamine receptor = D(2) dopamine receptor (Bos taurus, UniProt P20288); experiment: Compound was tested for inhibition of [3H]spiroperidol binding against Dopamine receptor D2
Procedure, shortened: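 Washed bovine anterior pituitary membranes (500 μg protein) incubated 20 min at 37 °C with 0.2–0.3 nM [3H]spiroperidol in Tris-HCl pH 7.4, MgSO4, 2 mM EDTA, 0.1% ascorbate.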

[2] = biological target: D(2) dopamine receptor (Bos taurus) (UniProt P20288); experiment: Compound was tested for inhibition of [3H]spiroperidol binding against Dopamine receptor D2 at 10e-5 M; IA= Inactive
[3] = biological target: D(2) dopamine receptor (Bos taurus) (UniProt P20288); experiment: Compound was tested for inhibition of [3H]spiroperidol binding against Dopamine receptor D2 at 10e-5 M
D(1A) dopamine receptor [4] = biological target: T1, D(1A) dopamine receptor; experiment: Compound was tested for binding affinity against dDopamine receptor D1 using [3H]fenoldopam as a radioligand

T1 sequence (P18901 whole entry): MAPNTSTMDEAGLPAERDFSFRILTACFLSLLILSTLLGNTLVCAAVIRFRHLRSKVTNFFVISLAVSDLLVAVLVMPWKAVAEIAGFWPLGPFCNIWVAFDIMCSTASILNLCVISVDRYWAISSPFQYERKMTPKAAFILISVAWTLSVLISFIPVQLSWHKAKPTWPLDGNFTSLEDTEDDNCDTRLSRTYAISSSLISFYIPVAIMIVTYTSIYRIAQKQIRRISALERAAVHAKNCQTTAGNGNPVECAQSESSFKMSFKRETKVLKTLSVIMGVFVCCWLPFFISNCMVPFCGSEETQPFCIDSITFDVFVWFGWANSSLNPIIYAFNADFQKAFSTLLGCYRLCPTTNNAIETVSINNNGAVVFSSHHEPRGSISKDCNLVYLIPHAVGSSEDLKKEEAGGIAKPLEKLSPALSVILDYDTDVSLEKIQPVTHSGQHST
D(2) dopamine receptor (Bos taurus), sequence (P20288 whole entry): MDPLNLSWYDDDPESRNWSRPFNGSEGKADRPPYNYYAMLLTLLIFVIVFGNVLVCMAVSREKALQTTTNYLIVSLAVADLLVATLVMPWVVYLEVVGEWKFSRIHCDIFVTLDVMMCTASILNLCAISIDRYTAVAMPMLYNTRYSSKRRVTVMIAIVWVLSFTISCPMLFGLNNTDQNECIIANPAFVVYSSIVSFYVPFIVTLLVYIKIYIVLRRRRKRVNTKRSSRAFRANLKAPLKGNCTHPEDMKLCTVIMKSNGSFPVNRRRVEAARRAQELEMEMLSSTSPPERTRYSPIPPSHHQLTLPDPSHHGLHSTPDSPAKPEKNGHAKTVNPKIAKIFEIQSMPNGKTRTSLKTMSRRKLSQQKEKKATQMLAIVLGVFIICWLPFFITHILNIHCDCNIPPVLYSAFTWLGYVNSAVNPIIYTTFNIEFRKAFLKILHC
D(2) dopamine receptor, sequence (P20288 whole entry): as above

Question: Which Ki (D(1A) dopamine receptor [1]) does the source give for NCC1c2cc(O)ccc2-c2c1ccc(O)c2O (stereo unspecified) here?
Answer: 43 nM

Question: And the Ki (D(2) dopamine receptor)?
Answer: 5740 nM

Question: NCCc1ccc(O)c(O)c1-c1ccccc1 was tested. Which Ki (D(1A) dopamine receptor [1]) did it give?
Answer: 1500 nM

Question: And the inhibition [2]?
Answer: < 20%

Question: What does the source list for Oc1ccc(-c2c(O)c(O)cc3c2CCNCC3)cc1?
Answer: Ki (D(1A) dopamine receptor [1]): > 3000 nM; inhibition [2]: < 20%

Question: How did the Ki (D(1A) dopamine receptor [1]) turn out when CCCN(CCC)CCc1ccc(O)c(O)c1-c1ccccc1 was run?
Answer: 1940 nM

Question: What about the inhibition [3] of the same compound?
Answer: 29%

Question: How did the Ki (D(1A) dopamine receptor [4]) turn out when Oc1cc2c(cc1O)CCNCC2 was run?
Answer: 970 nM

Question: How did the Ki (D(1A) dopamine receptor [1]) turn out when CCCN(CCC)CCc1ccc(O)c(O)c1-c1ccc(O)cc1 was run?
Answer: 1740 nM

Question: What about the Ki (D(2) dopamine receptor) of the same compound?
Answer: 1800 nM

Question: What does the source list for NCCc1ccc(O)c(O)c1-c1ccc(O)cc1?
Answer: Ki (D(1A) dopamine receptor [1]): 1650 nM; inhibition [2]: < 20%

Question: Which results are given for Oc1cc2c(c(-c3ccccc3)c1O)CCNCC2?
Answer: Ki (D(1A) dopamine receptor [1]): 1790 nM; inhibition [2]: < 20%

Question: For NCC1c2ccccc2-c2c1ccc(O)c2O (stereo unspecified), which Ki (D(1A) dopamine receptor [1]) is on record?
Answer: 380 nM

Question: And the inhibition [3]?
Answer: 20%

Question: How did the Ki (D(1A) dopamine receptor [1]) turn out when Oc1c(O)c(-c2ccccc2)c2c(c1Cl)CCNCC2 was run?
Answer: 700 nM

Question: What about the inhibition [3] of the same compound?
Answer: 27%

Question: How did the Ki (D(1A) dopamine receptor [1]) turn out when Oc1ccc(-c2c(O)c(O)c(Cl)c3c2CCNCC3)cc1 was run?
Answer: 1630 nM

Question: And the inhibition [2]?
Answer: < 20%
